pIC50: −log10 of the molar value.
What was measured:
HeLa [1] = assay: In vitro anticellular activity tested against HeLa S3 cells; format: functional, cell-based; details: Homo sapiens
Summary of the method: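 HeLa S3 cells seeded on day 0, then exposed to drug for 1 h on day 1; anticellular activity determined by a previously described method.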

Mus musculus [2] = assay: Effective dose that gave 50% inhibition of tumor growth was calculated towards sarcoma 180 cells which were inoculated subcutaneously to the axillary region of ddY mice; format: functional; details: Mus musculus, 180, sc
Summary of the method: (§1)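 Sarcoma 180 cells implanted sc in the axillary region of ddY mice on day 0; compounds given iv on day 1. Tumor volume compared treated versus control (T/C). 50% growth-inhibitory dose calculated from the dose-response curve; optimal dose also recorded.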

CCRF S-180 [3] = assay: Optimal dose towards sarcoma 180 cells, inoculated subcutaneously to the axillary region of ddY mice; format: functional, Mus musculus; summary of the method: as §1
Mus musculus [4] = assay: In vivo antitumor activity against lymphatic leukemia P388 cells sensitive to mitomycin C (MMC) was measured as maximal increase in life span of the treated mice at optimal dose of 3.1 mg/kg; format: functional
Mus musculus [5] = assay: In vivo antitumor activity against lymphatic leukemia P388 cells resistant to mitomycin C (MMC) was measured as maximal increase in life span of the treated mice at optimal dose of 3.1 mg/kg; format: functional
CCRF S-180 [6] = assay: Tumor volume of sarcoma 180 cells which were inoculated […] to the axillary region of ddY mice, after treatment; format: functional, Mus musculus
Mus musculus [7] = assay: In vivo antitumor activity against lymphatic leukemia P388 cells resistant to mitomycin C (MMC) was measured as maximal increase in life span of the treated mice at optimal dose of 1.6 mg/kg; format: functional
Mus musculus [8] = assay: In vivo antitumor activity against lymphatic leukemia P388 cells sensitive to mitomycin C (MMC) was measured as maximal increase in life span of the treated mice at optimal dose of 0.78 mg/kg; format: functional
HeLa [9] = assay: In vitro anticellular activity against HeLa S3 cells; 0.82-1.4; format: functional, cell-based; details: Homo sapiens
Mus musculus [10] = assay: Effective dose that gave 50% inhibition of tumor growth was calculated towards sarcoma 180 cells which were inoculated subcutaneously to the axillary region of ddY mice; 1.9-3.7; format: functional; details: Mus musculus, 180, sc
Mus musculus [11] = assay: Optimal dose was calculated towards sarcoma 180 cells which were inoculated subcutaneously to the axillary region of ddY mice; 4.0-6.0; format: functional
Mus musculus [12] = assay: In vivo antitumor activity against lymphatic leukemia P388 cells resistant to mitomycin C (MMC) was measured as maximal increase in life span of the treated mice at optimal dose of 1.0-4.0 mg/kg; format: functional
Mus musculus [13] = assay: In vivo antitumor activity against lymphatic leukemia P388 cells sensitive to mitomycin C (MMC) was measured as maximal increase in life span of the treated mice at optimal dose of 1.0-6.0 mg/kg; 38-84; format: functional
HeLa [14] = assay: In vitro anticellular activity against HeLa S3 cells; 0.59-1.1; format: functional, cell-based; details: Homo sapiens
Mus musculus [15] = assay: Tumor volume was calculated against sarcoma 180 cells which were inoculated subcutaneously to the axillary region of ddY mice; 0.28-0.46
Mus musculus [16] = assay: In vivo antitumor activity against lymphatic leukemia P388 cells resistant to mitomycin C (MMC) was measured as maximal increase in life span of the treated mice at optimal dose of 46 mg/kg; format: functional
Mus musculus [17] = assay: In vivo antitumor activity against lymphatic leukemia P388 cells sensitive to mitomycin C (MMC) was measured as maximal increase in life span of the treated mice at optimal dose of 13 mg/kg; format: functional
Mus musculus [18] = assay: In vivo antitumor activity against lymphatic leukemia P388 cells resistant to mitomycin C (MMC) was measured as maximal increase in life span of the treated mice at optimal dose of 50 mg/kg; format: functional
Mus musculus [19] = assay: In vivo antitumor activity against lymphatic leukemia P388 cells resistant to mitomycin C (MMC) was measured as maximal increase in life span of the treated mice at optimal dose of 6.0 mg/kg; format: functional
Mus musculus [20] = assay: In vivo antitumor activity against lymphatic leukemia P388 cells resistant to mitomycin C (MMC) was measured as maximal increase in life span of the treated mice at optimal dose of 13 mg/kg; format: functional
Mus musculus [21] = assay: In vivo antitumor activity against lymphatic leukemia P388 cells sensitive to mitomycin C (MMC) was measured as maximal increase in life span of the treated mice at optimal dose of 50 mg/kg; format: functional
Mus musculus [22] = assay: In vivo antitumor activity against lymphatic leukemia P388 cells resistant to mitomycin C (MMC) was measured as maximal increase in life span of the treated mice at optimal dose of 25 mg/kg; format: functional
Mus musculus [23] = assay: In vivo antitumor activity against lymphatic leukemia P388 cells sensitive to mitomycin C (MMC) was measured as maximal increase in life span of the treated mice at optimal dose of 25 mg/kg; format: functional
Mus musculus [24] = assay: In vivo antitumor activity against lymphatic leukemia P388 cells resistant to mitomycin C (MMC) was measured as maximal increase in life span of the treated mice at optimal dose of 9.0 mg/kg; format: functional
Mus musculus [25] = assay: The in vivo antitumor activity against lymphatic leukemia P388 cells resistant to mitomycin C (MMC) in mice was measured as maximal increase in life span of the treated mice at optimal dose of 3.1 mg/kg; format: functional

| SMILES | pIC50 (HeLa [1]) | ED50 (Mus musculus [2]) [mg/kg] | OD (CCRF S-180 [3]) [mg/kg] | other results |
| --- | --- | --- | --- | --- |
| CO[C@@]12[C@H](COC(N)=O)C3=C(C(=O)C(CSC4=NCCS4)=C(N)C3=O)N1C[C@@H]1N[C@@H]12 | 6.09 | 5.9 | 6.3 | ILS at 3.1 mg/kg (Mus musculus [4]): 62%; ILS at 3.1 mg/kg (Mus musculus [5]): 64% |
| COC(=O)CCSCC1=C(N)C(=O)C2=C(C1=O)N1C[C@@H]3N[C@@H]3[C@]1(OC)[C@@H]2COC(N)=O | 6.01 |  | 3.1 | T/C (CCRF S-180 [6]): 0.63 min; ILS at 3.1 mg/kg (Mus musculus [4]): 69% |
| CO[C@@]12[C@H](COC(N)=O)C3=C(C(=O)C(CSc4ncccn4)=C(N)C3=O)N1C[C@@H]1N[C@@H]12 | 6.02 | 8.9 | 13 | ILS at 1.6 mg/kg (Mus musculus [7]): > 92%; ILS at 0.78 mg/kg (Mus musculus [8]): 58% |
| CO[C@@]12[C@H](COC(N)=O)C3=C(C(=O)C(C)=C(N)C3=O)N1C[C@@H]1N[C@@H]12 [MITOMYCIN] |  |  |  | pIC50 (HeLa [9]): 5.85; ED50 (Mus musculus [10]): 3.7 mg/kg; OD (Mus musculus [11]): 6 mg/kg; ILS (Mus musculus [12]): 23%; ILS (Mus musculus [13]): 84%; pIC50 (HeLa [14]): 5.96; T/C (Mus musculus [15]): 0.46 |
| CO[C@@]12[C@H](COC(N)=O)C3=C(C(=O)C(CSc4ccccc4O)=C(N)C3=O)N1C[C@@H]1N[C@@H]12 | 5.66 | 22 | 46 | ILS at 46 mg/kg (Mus musculus [16]): > 67% |
| CO[C@@]12[C@H](COC(N)=O)C3=C(C(=O)C(CSc4nc5ccccc5s4)=C(N)C3=O)N1C[C@@H]1N[C@@H]12 | 6.15 | 36 | 50 | ILS at 13 mg/kg (Mus musculus [17]): 40%; ILS at 50 mg/kg (Mus musculus [18]): 57% |
| C=CCSCC1=C(N)C(=O)C2=C(C1=O)N1C[C@@H]3N[C@@H]3[C@]1(OC)[C@@H]2COC(N)=O | 5.64 |  | 14 | T/C (CCRF S-180 [6]): 0.77 min; ILS at 6 mg/kg (Mus musculus [19]): 33% |
| CO[C@@]12[C@H](COC(N)=O)C3=C(C(=O)C(CSC4OC(COC(C)=O)C(OC(C)=O)C(OC(C)=O)C4OC(C)=O)=C(N)C3=O)N1C[C@@H]1N[C@@H]12 (stereo partly drawn) | 5.96 | 24 | 25 | ILS at 13 mg/kg (Mus musculus [17]): 58%; ILS at 13 mg/kg (Mus musculus [20]): > 143% |
| CO[C@@]12[C@H](COC(N)=O)C3=C(C(=O)C(CSc4ccccc4)=C(N)C3=O)N1C[C@@H]1N[C@@H]12 | 6.00 | 6.1 | 22 | ILS at 50 mg/kg (Mus musculus [21]): 45% |
| CO[C@@]12[C@H](COC(N)=O)C3=C(C(=O)C4=C(Nc5ccccc5SC4)C3=O)N1C[C@@H]1N[C@@H]12 | 6.51 | 35 | 100 | ILS at 13 mg/kg (Mus musculus [17]): 36%; ILS at 25 mg/kg (Mus musculus [22]): 48% |
| CO[C@@]12[C@H](COC(N)=O)C3=C(C(=O)C(COC(C)C)=C(N)C3=O)N1C[C@@H]1N[C@@H]12 | 5.60 | 15 | 50 | ILS at 25 mg/kg (Mus musculus [23]): 55%; ILS at 25 mg/kg (Mus musculus [22]): > 97% |
| CO[C@@]12[C@H](COC(N)=O)C3=C(C(=O)C(CSc4nncn4C)=C(N)C3=O)N1C[C@@H]1N[C@@H]12 | 5.60 | 39 | 46 | ILS at 9 mg/kg (Mus musculus [24]): > 71% |
| CO[C@@]12[C@H](COC(N)=O)C3=C(C(=O)C(CSCC4CC4)=C(N)C3=O)N1C[C@@H]1N[C@@H]12 | 5.96 | 13 | 25 | ILS at 13 mg/kg (Mus musculus [17]): 43%; ILS at 1.6 mg/kg (Mus musculus [7]): > 115% |
| CO[C@@]12[C@H](COC(N)=O)C3=C(C(=O)C(CSc4nc(C)cc(C)n4)=C(N)C3=O)N1C[C@@H]1N[C@@H]12 | 5.96 |  | 6.3 | ILS at 3.1 mg/kg (Mus musculus [4]): 50% |
| CO[C@@]12[C@H](COC(N)=O)C3=C(C(=O)C(CSC(C)C)=C(N)C3=O)N1C[C@@H]1N[C@@H]12 | 5.27 | 8.4 | 25 | ILS at 50 mg/kg (Mus musculus [21]): 58%; ILS at 25 mg/kg (Mus musculus [22]): 30% |
| CO[C@@]12[C@H](COC(N)=O)C3=C(C(=O)C(CSc4cccs4)=C(N)C3=O)N1C[C@@H]1N[C@@H]12 | 5.31 | 29 | 46 | ILS at 46 mg/kg (Mus musculus [16]): > 56% |
| CO[C@@]12[C@H](COC(N)=O)C3=C(C(=O)C(CS(=O)(=O)C(C)C)=C(N)C3=O)N1C[C@@H]1N[C@@H]12 | < 5.00 |  |  |  |
| CO[C@@]12[C@H](COC(N)=O)C3=C(C(=O)C(CSc4nccn4C)=C(N)C3=O)N1C[C@@H]1N[C@@H]12 | 6.12 |  |  |  |
| CO[C@@]12[C@H](COC(N)=O)C3=C(C(=O)C4=C(NCCSC4)C3=O)N1C[C@@H]1N[C@@H]12 | 5.89 |  |  |  |
| CO[C@@]12[C@H](COC(N)=O)C3=C(C(=O)C(CSCC(O)CO)=C(N)C3=O)N1C[C@@H]1N[C@@H]12 (stereo partly drawn) | < 4.00 |  |  |  |
| CO[C@@]12[C@H](COC(N)=O)C3=C(C(=O)C(CSCc4ccccc4)=C(N)C3=O)N1C[C@@H]1N[C@@H]12 | 5.66 |  |  |  |
| C=CCOCC1=C(N)C(=O)C2=C(C1=O)N1C[C@@H]3N[C@@H]3[C@]1(OC)[C@@H]2COC(N)=O | 5.26 |  |  |  |
| CO[C@@]12[C@H](COC(N)=O)C3=C(C(=O)C(CSc4nc[nH]n4)=C(N)C3=O)N1C[C@@H]1N[C@@H]12 | 5.17 |  |  |  |
| CO[C@@]12[C@H](COC(N)=O)C3=C(C(=O)C(CSc4ncccc4O)=C(N)C3=O)N1C[C@@H]1N[C@@H]12 | 6.72 | 3.7 | 6.3 | ILS at 3.1 mg/kg (Mus musculus [4]): 49%; ILS at 3.1 mg/kg (Mus musculus [5]): 26% |
| CO[C@@]12[C@H](COC(N)=O)C3=C(C(=O)C(CSc4nccs4)=C(N)C3=O)N1C[C@@H]1N[C@@H]12 | 5.85 | 8.9 | 13 | ILS at 3.1 mg/kg (Mus musculus [25]): 26%; ILS at 3.1 mg/kg (Mus musculus [4]): 49% |
| CO[C@@]12[C@H](COC(N)=O)C3=C(C(=O)C(CSc4ncc[nH]4)=C(N)C3=O)N1C[C@@H]1N[C@@H]12 | 4.04 |  |  |  |
| CO[C@@]12[C@H](COC(N)=O)C3=C(C(=O)C(CSc4nc5ccccc5o4)=C(N)C3=O)N1C[C@@H]1N[C@@H]12 | 5.29 |  |  |  |

Source: ChEMBL document CHEMBL1127752, “Synthesis and antitumor activity of novel mitomycin derivatives containing functional groups at the C-6-methyl position” (J Med Chem, 1994)
